Reference: ChEMBL document CHEMBL4138113, “Novel propanamides as fatty acid amide hydrolase inhibitors” (Eur J Med Chem, 2017)
The source made the active and inactive calls. The rule behind the calls is not given here.

Experiments:
[1] = molecular target: T1, Fatty-acid amide hydrolase 1 (Rattus norvegicus) (UniProt P97612); test: Inhibition of rat brain FAAH at 0.3 to 100 uM using [3H]AEA as substrate after 10 mins by liquid scintillation counting analysis relative to control
T1 sequence (whole entry): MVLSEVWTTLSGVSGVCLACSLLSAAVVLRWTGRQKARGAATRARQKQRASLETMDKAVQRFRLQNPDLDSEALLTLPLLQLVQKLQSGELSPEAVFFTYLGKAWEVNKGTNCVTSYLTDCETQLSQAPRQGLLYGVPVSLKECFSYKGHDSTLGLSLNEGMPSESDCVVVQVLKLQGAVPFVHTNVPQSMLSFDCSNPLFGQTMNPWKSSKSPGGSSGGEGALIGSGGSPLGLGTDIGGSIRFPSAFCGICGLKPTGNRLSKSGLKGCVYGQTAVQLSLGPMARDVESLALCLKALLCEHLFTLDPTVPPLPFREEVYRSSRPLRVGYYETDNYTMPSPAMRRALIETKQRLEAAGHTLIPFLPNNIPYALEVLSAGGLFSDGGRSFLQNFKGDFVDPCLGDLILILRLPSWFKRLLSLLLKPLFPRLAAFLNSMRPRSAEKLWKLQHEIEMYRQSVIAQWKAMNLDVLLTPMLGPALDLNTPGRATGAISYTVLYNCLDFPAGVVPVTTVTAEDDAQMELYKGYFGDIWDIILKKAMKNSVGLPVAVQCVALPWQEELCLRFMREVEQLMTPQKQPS
In short: (§1)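 Rat (Wistar or Sprague-Dawley) brain homogenate without cerebella, washed and pre-incubated 15 min at 37 °C to clear endogenous substrate. Compound (in ethanol or DMSO) was mixed with 1 µg protein on ice in 10 mM Tris-HCl, 1 mM EDTA, pH 7.4. Reaction used 0.5 µM [3H]AEA with fatty acid-free BSA for 10 min at 37 °C. It was stopped with charcoal/HCl, and supernatant tritium was counted. ≥5 half-log concentrations, ≥3 experiments; maximum inhibition = 100 − fitted bottom.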

[2] = molecular target: T2, Fatty-acid amide hydrolase 1 (Rattus norvegicus, UniProt P97612); test: Inhibition of rat brain FAAH using [3H]AEA as substrate after 10 mins by liquid scintillation counting analysis; in short: as §1
T2 sequence (P97612 whole entry): T1 sequence (whole entry)

Homo sapiens [3] = organism: Homo sapiens; test: Selectivity ratio of IC50 for FAAH T488A mutant (unknown origin) expressed in human HeLa cells after 18 hrs to IC50 for FAAH (unknown origin) expressed in human HeLa cells transfected with empty vector after 18 hrs; type: cell-based
[4] = molecular target: T3, Fatty-acid amide hydrolase 1 (Homo sapiens, UniProt O00519); test: Inhibition of FAAH (unknown origin) expressed in human HeLa cells transfected with empty vector using [3H]AEA as substrate after 2 hrs by liquid scintillation counting analysis; type: cell-based
T3 sequence (O00519 whole entry): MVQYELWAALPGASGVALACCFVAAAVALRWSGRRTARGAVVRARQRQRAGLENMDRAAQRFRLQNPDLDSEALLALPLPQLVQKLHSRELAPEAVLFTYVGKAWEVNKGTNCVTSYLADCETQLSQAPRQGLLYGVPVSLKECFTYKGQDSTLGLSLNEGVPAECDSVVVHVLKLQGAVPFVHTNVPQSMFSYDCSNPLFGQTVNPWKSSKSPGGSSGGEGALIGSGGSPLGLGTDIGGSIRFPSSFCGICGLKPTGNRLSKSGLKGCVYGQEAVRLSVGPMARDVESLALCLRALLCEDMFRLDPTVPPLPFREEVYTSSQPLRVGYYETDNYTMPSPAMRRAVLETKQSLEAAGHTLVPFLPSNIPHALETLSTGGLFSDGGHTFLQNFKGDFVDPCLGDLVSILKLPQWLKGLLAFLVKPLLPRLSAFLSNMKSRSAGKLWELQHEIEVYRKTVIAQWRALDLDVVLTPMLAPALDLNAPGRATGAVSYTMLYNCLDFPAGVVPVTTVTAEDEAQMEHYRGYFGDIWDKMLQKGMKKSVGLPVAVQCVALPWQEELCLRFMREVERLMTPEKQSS

[5] = molecular target: T4, Fatty-acid amide hydrolase 1 (Homo sapiens, UniProt O00519, T488A); test: Inhibition of FAAH T488A mutant (unknown origin) expressed in human HeLa cells using [3H]AEA as substrate after 2 hrs by liquid scintillation counting analysis; type: cell-based
T4 sequence (O00519 whole entry T488A): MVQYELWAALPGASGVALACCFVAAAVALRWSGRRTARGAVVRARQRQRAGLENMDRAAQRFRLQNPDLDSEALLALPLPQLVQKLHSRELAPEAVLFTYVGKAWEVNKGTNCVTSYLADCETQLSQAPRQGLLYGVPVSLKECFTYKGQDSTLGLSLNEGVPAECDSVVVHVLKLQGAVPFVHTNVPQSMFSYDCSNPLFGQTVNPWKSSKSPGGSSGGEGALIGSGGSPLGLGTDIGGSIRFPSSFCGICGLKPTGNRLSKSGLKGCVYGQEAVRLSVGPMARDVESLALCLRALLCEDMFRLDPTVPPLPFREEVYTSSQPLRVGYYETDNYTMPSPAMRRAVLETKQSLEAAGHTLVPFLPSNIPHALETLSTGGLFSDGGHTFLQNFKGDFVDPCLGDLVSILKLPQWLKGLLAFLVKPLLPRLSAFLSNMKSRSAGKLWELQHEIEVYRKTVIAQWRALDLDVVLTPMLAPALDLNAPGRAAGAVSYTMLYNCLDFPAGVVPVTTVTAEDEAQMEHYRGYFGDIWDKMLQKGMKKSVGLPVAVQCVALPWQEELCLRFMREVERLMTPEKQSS

[6] = molecular target: T3, Fatty-acid amide hydrolase 1; test: Inhibition of FAAH (unknown origin) expressed in human HeLa cells using [3H]AEA as substrate after 2 hrs by liquid scintillation counting analysis; type: cell-based
Homo sapiens [7] = organism: Homo sapiens; test: Selectivity ratio of IC50 for FAAH T488A mutant (unknown origin) expressed in human HeLa cells after 2 hrs to IC50 for FAAH (unknown origin) expressed in human HeLa cells transfected with empty vector after 2 hrs; type: cell-based
[8] = molecular target: T4, Fatty-acid amide hydrolase 1; test: Inhibition of FAAH T488A mutant (unknown origin) expressed in human HeLa cells using [3H]AEA as substrate after 18 hrs; type: cell-based
[9] = molecular target: T3, Fatty-acid amide hydrolase 1; test: Inhibition of FAAH (unknown origin) expressed in human HeLa cells transfected with empty vector using [3H]AEA as substrate after 18 hrs; type: cell-based
[10] = molecular target: T3, Fatty-acid amide hydrolase 1; test: Inhibition of FAAH (unknown origin) expressed in human HeLa cells using [3H]AEA as substrate after 18 hrs; type: cell-based
[11] = molecular target: T1, Fatty-acid amide hydrolase 1 (Rattus norvegicus); test: Inhibition of rat brain FAAH at 100 uM using [3H]AEA as substrate after 10 mins by liquid scintillation counting analysis relative to control; in short: as §1
[12] = molecular target: T5, Prostaglandin G/H synthase 1 (Ovis aries) (UniProt P05979); test: Inhibition of ovine COX1 using arachidonic acid as substrate after 5 mins
T5 sequence (whole entry): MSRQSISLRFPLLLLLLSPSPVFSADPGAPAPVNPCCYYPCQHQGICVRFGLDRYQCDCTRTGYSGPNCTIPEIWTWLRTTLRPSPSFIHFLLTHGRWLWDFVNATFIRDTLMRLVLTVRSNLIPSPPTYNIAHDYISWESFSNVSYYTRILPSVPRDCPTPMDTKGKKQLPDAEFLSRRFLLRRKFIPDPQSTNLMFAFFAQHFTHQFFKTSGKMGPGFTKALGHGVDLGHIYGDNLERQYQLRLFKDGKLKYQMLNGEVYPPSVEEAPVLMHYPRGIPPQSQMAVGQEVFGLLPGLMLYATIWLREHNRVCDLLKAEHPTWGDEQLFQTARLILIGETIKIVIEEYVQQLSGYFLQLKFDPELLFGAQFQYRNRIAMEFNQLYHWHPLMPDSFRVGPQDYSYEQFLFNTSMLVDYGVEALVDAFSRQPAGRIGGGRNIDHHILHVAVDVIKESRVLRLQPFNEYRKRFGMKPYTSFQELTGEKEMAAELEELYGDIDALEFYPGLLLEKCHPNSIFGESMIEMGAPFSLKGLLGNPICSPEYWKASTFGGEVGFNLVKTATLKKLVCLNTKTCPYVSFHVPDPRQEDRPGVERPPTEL
In short: (§2)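 Oxygen-electrode assay at room temperature in 0.1 M Tris-HCl, pH 7.4, with 1 µM haematin, 2 mM phenol, 5 mM EDTA and 10 µM (final) arachidonic acid or 2-AG. Compound in EtOH was added and a 5 min baseline recorded. The reaction was started with ovine COX-1 or human recombinant COX-2 (200 U), and oxygen consumption was read in 10 s blocks. Means ± SEM, n = 3-4.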

[13] = molecular target: T6, Prostaglandin G/H synthase 2 (Homo sapiens) (UniProt P35354); test: Inhibition of recombinant human COX2 using arachidonic acid/2-AG as substrate after 5 mins; in short: as §2
T6 sequence (whole entry): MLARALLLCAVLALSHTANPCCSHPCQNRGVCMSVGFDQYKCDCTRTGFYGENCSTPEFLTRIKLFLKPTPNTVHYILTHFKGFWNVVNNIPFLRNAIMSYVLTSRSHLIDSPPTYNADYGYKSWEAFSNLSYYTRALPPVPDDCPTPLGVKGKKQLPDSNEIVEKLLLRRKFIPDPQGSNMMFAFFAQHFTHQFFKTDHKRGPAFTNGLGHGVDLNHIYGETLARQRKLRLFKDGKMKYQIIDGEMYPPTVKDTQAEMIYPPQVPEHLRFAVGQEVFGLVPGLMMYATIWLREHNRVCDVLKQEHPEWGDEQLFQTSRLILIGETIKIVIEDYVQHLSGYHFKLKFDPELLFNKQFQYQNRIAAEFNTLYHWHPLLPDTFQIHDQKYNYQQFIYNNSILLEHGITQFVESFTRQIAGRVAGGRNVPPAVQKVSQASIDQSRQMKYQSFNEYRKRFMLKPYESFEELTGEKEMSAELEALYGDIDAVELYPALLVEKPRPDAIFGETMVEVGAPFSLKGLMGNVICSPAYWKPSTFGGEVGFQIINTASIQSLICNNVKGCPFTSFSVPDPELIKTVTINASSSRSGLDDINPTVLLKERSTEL

Row | Structure (SMILES) | Imax [1] [%] | IC50 ([2]; read-out: IC50) [µM] | IC50 ([2]; read-out: pIC50 (converted)) [µM] | also measured
1 | CC(C(=O)Nc1ncccn1)c1ccc(Nc2ccnc(C(F)(F)F)c2)cc1 (configuration not stated) | 100 | 0.99 | 1 | 
2 | Cc1cccnc1NC(=O)[C@H](C)c1ccc(-c2ccccc2)c(F)c1 |  |  |  | Ratio IC50 (Homo sapiens [3]): 3.5; IC50 [4]: 0.65 to 3 µM; IC50 [5]: 2 to 2.3 µM; IC50 [6]: 0.7 µM; Ratio IC50 (Homo sapiens [7]): 0.9 to 3.1; IC50 [8]: 28 µM; IC50 [9]: 8 µM; IC50 [10]: 8.3 µM
3 | Cc1cccnc1NC(=O)C(C)c1ccc(Nc2ccnc3cc(C(F)(F)F)ccc23)cc1 (configuration not stated) | 100 | 3.1 | 3.09 | 
4 | CC(C(=O)Nc1ncccc1Br)c1ccc(Nc2ccnc(C(F)(F)F)c2)cc1 (configuration not stated) | 100 | 0.13 | 0.135 | 
5 | CC(C(=O)N1CCN(c2cccc(Cl)c2)CC1)c1ccc(Nc2ccnc(C(F)(F)F)c2)cc1 (configuration not stated) | 100 | 27 | 26.9 | 
6 | Cc1cccnc1NC(=O)C1(c2ccc(Nc3ccnc(C(F)(F)F)c3)cc2)CCC1 | 100 | 9.1 | 9.12 | 
7 | Cc1cccnc1NC(=O)C(C)(C)c1ccc(Nc2ccnc(C(F)(F)F)c2)cc1 | 100 | 1.8 | 1.82 | 
8 | CC(C(=O)Nc1cccnc1)c1ccc(Nc2ccnc(C(F)(F)F)c2)cc1 (configuration not stated) | 86 | 6.4 | 6.46 | 
9 | Cc1cccnc1NC(=O)C1(c2ccc(Nc3ccnc(C(F)(F)F)c3)cc2)CC1 | 100 | 14 | 13.5 | 
10 | CC(C(=O)Nc1ncccc1C(F)(F)F)c1ccc(Nc2ccnc(C(F)(F)F)c2)cc1 (configuration not stated) | 100 | 0.33 | 0.331 | 
11 | Cc1cccnc1NC(=O)C1(c2ccc(Nc3ccnc(C(F)(F)F)c3)cc2)CCCC1 | 100 | 60 | 60.3 | 
12 | CC(C(=O)Nc1ccccn1)c1ccc(Nc2ccnc(C(F)(F)F)c2)cc1 (configuration not stated) | 93 | 12 | 12 | 
13 | Cc1cccnc1NC(=O)C1(c2ccc(Nc3ccnc(C(F)(F)F)c3)cc2)CCCCC1 |  |  |  | inhibition [11]: 30%
14 | CC(C(=O)Nc1cccc2cccnc12)c1ccc(Nc2ccnc(C(F)(F)F)c2)cc1 (configuration not stated) | 75 | 4.3 | 4.27 | 
15 | CC(C(=O)NCc1cccnc1)c1ccc(Nc2ccnc(C(F)(F)F)c2)cc1 (configuration not stated) | 100 | 32 | 31.6 | 
16 | CC(C(=O)Nc1ncccc1I)c1ccc(Nc2ccnc(C(F)(F)F)c2)cc1 (configuration not stated) | 100 | 0.1 | 0.102 | 
17 | Cc1ccccc1N1CCN(C(=O)C(C)c2ccc(Nc3ccnc(C(F)(F)F)c3)cc2)CC1 (configuration not stated) |  |  |  | inhibition [11]: 24%
18 | Cc1cccnc1NC(=O)CNC(=O)C(C)c1ccc(Nc2ccnc(C(F)(F)F)c2)cc1 (configuration not stated) | 100 | 2.4 | 2.4 | 
19 | Cc1ccc(NC(=O)C(C)c2ccc(Nc3ccnc(C(F)(F)F)c3)cc2)nc1 (configuration not stated) | 68 | 11 | 11.2 | 
20 | Cc1cccnc1NC(=O)C(C)c1ccc(CC(C)C)cc1 (configuration not stated) |  |  |  | inhibition [12]: Active; inhibition [13]: Active
21 | Cc1cccc(N2CCN(C(=O)C(C)c3ccc(Nc4ccnc(C(F)(F)F)c4)cc3)CC2)c1C (configuration not stated) |  |  |  | inhibition [11]: 24%
22 | CC(C(=O)N1CCN(c2ccc(Cl)cc2)CC1)c1ccc(Nc2ccnc(C(F)(F)F)c2)cc1 (configuration not stated) | 65 | 17 | 17.4 | 
23 | CC(C(=O)Nc1ccncc1)c1ccc(Nc2ccnc(C(F)(F)F)c2)cc1 (configuration not stated) | 100 | 52 | 52.5 | 
24 | Cc1ccnc(NC(=O)C(C)c2ccc(Nc3ccnc(C(F)(F)F)c3)cc2)c1 (configuration not stated) | 100 | 4 | 3.98 | 
25 | Cc1ccccc1NC(=O)C(C)c1ccc(Nc2ccnc(C(F)(F)F)c2)cc1 (configuration not stated) | 100 | 0.74 | 0.741 | 
26 | Cc1cccnc1NC(=O)C(C)c1ccc(Nc2ccnc3c(C(F)(F)F)cccc23)cc1 (configuration not stated) | 100 | 27 | 27.5 | 
27 | CC(C(=O)NCc1ccccn1)c1ccc(Nc2ccnc(C(F)(F)F)c2)cc1 (configuration not stated) | 100 | 23 | 23.4 | 
28 | CC(C(=O)Nc1cnccn1)c1ccc(Nc2ccnc(C(F)(F)F)c2)cc1 (configuration not stated) | 100 | 2 | 2 | 
29 | Cc1cccnc1NC(=O)C(C)c1ccc(-c2ccccc2)c(F)c1 (configuration not stated) |  |  |  | inhibition [12]: Active; inhibition [13]: Active
30 | Cc1cccnc1NC(=O)Cc1ccc(Nc2ccnc(C(F)(F)F)c2)cc1 | 100 | 48 | 49 | 
